Experiments:
Format in all cases: functional, cell-based
NCI-H69 [1] = assay: Cytotoxicity against H69 human lung cancer cell line
Method in brief: (§1)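 SCLC floating cultures, grown in RPMI 1640 at 37 °C under 5% CO2, disaggregated by gentle pipetting, collected by sedimentation, and plated at 8000 cells/well. Drug (DMSO, then BSA and phosphate buffer dilutions) applied for 1 h, then centrifuged and washed twice with RPMI 1640. After 4 days at 37 °C, MTT was added for 4 h and formazan in DMSO read at 540 nm. IC50 is 50% growth inhibition.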

NCI-H417 [2] = assay: Cytotoxicity against N 417 human lung cancer cell line; method in brief: as §1
NCI-H460 [3] = assay: Cytotoxicity against H 460 human lung cancer cell line
Method in brief: (§2)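 Non-SCLC adherent cells, grown in RPMI 1640 at 37 °C under 5% CO2, trypsinized, resuspended in RPMI-1640/2% FBS, and plated at 2500 cells/well. Drug (DMSO, then BSA and phosphate buffer dilutions) applied for 1 h, then centrifuged and washed twice. Cells were kept 4 days at 37 °C, given MTT for 4 h, formazan dissolved in DMSO, and read at 540 nm. IC50 is the concentration giving 50% growth inhibition.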

NCI-H358 [4] = assay: Cytotoxicity against H 358 human lung cancer cell line; method in brief: as §2
NCI-H460 [5] = assay: Compound was evaluated for inhibitory activity against H 460 human lung cancer cell line; method in brief: as §2
NCI-H69 [6] = assay: Compound was evaluated for inhibitory activity against H69 human lung cancer cell line; method in brief: as §1
NCI-H417 [7] = assay: Compound was evaluated for inhibitory activity against N 417 human lung cancer cell line; method in brief: as §1
NCI-H358 [8] = assay: Compound was evaluated for inhibitory activity against H 358 human lung cancer cell line; method in brief: as §2

IC50 (NCI-H460 [5]) [µM] | IC50 (NCI-H69 [6]) [µM] | IC50 (NCI-H417 [7]) [µM] | IC50 (NCI-H358 [8]) [µM] | Compound | IC50 (NCI-H69 [1]) [µM] | IC50 (NCI-H417 [2]) [µM] | IC50 (NCI-H460 [3]) [µM] | IC50 (NCI-H358 [4]) [µM]
– | – | – | – | CNC(=O)OCc1c2ccncc2c(C)c2c1[nH]c1ccc(OC)cc12 | 0.22 | 0.09 | 0.06 | 0.1
– | – | – | – | Cc1c2cnccc2c(CO)c2[nH]c3ccc(O)cc3c12 | 1.6 | 1.8 | 0.95 | 1.5
1.8 | 1.8 | 0.9 | 1.5 | COc1ccc2[nH]c3c(C)c4ccnc(C=O)c4cc3c2c1 | – | – | – | –
– | – | – | – | CNC(=O)OCc1nccc2c(C)c3[nH]c4ccc(OC)cc4c3cc12 | 0.14 | 0.1 | 0.07 | 0.11
– | – | – | – | CNC(=O)OCc1c2cnccc2c(C)c2[nH]c3ccc(OC)cc3c12 | 0.17 | 0.04 | 0.02 | 0.09
– | – | – | – | COc1ccc2[nH]c3c(C)c4ccnc(CO)c4cc3c2c1 | 1.3 | 1.3 | 1.9 | 1.3
– | – | – | – | COc1ccc2[nH]c3c(C)c4ccnc(COC(C)=O)c4cc3c2c1 | 1.4 | 2.8 | 1.7 | 2
– | – | – | – | CNC(=O)OCc1c2ccncc2c(C)c2c1[nH]c1ccccc12 | 0.86 | 0.33 | 0.17 | 0.19
– | – | – | – | Cc1c2ccncc2c(C)c2c1[nH]c1ccc(O)cc12 | 1.7 | 3.5 | 2.8 | 5.8
1.8 | 1.7 | 3.4 | 2.3 | Cc1nccc2c(C)c3[nH]c4ccccc4c3cc12 | – | – | – | –
2.1 | 1.2 | 1.8 | 2.1 | COc1ccc2[nH]c3c(C)c4ccnc(C)c4cc3c2c1 | – | – | – | –
0.23 | 0.87 | 0.23 | 0.62 | COc1cccc2c1C(=O)c1c(O)c3c(c(O)c1C2=O)C[C@@](O)(C(=O)CO)C[C@@H]3O[C@H]1C[C@H](N)[C@H](O)[C@H](C)O1 [DOXORUBICIN] | – | – | – | –
> 48 | > 48 | > 48 | > 48 | Cc1c2cc[n+](C)cc2c(C)c2c1[nH]c1ccc(O)cc12 [ELLIPTINIUM] | – | – | – | –

Compound | IC50 (NCI-H460 [5]) [µM] | IC50 (NCI-H69 [6]) [µM] | IC50 (NCI-H417 [7]) [µM] | IC50 (NCI-H358 [8]) [µM] | IC50 (NCI-H69 [1]) [µM] | IC50 (NCI-H417 [2]) [µM] | IC50 (NCI-H460 [3]) [µM] | IC50 (NCI-H358 [4]) [µM]
Cc1c2ccncc2c(C)c2c1[nH]c1ccccc12 [ELLIPTECINE] | 0.51 | 1.8 | 0.87 | 0.2 | – | – | – | –

— ChEMBL document CHEMBL1125566, “N-methylcarbamate derivatives of ellipticine and olivacine with cytotoxic activity against four human lung cancer cell lines” (J Med Chem, 1992)
